Results from ChEMBL document CHEMBL1138346, “BINOL-amino acid conjugates as triggerable carriers of DNA-targeted potent photocytotoxic agents” (J Med Chem, 2007).
pEC50: −log10 of the molar value. Active and inactive are the calls of the source. No cut-off for these calls is given here.

Tested on: LoVo
Test: Photocytotoxicity against UV irradiated human LoVo cells after 24 hrs by MTT assay
Assay type: functional, cell-based
Conditions: Homo sapiens, LoVo, light or radiation study, 24 h
Procedure, shortened: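 LoVo cells in DMEM/F-12 1:1 with 10% FBS, plated at 1.75 × 10^4 cells/well overnight. Exposed 24 h to 12 nM–200 µM compound (DMSO, 1% final), washed, fresh medium, irradiated 30 min at 360 nm, then 24 h at 37 °C. MTT absorbance at 540 nm, survival relative to solvent controls; EC50 from mean of three experiments in triplicate.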

Row | SMILES | pEC50
1 | O=C(O)[C@@H]1CCCN1Cc1cc2ccccc2c(-c2c(O)c(CN3CCC[C@H]3C(=O)O)cc3ccccc23)c1O (stereo in doubt; (R,S,S)-6) [listing 1 of 2 here] | < 3.70
2 | NCCCC[C@H](NCc1cc2ccccc2c(-c2c(O)c(CN[C@@H](CCCCN)C(=O)O)cc3ccccc23)c1O)C(=O)O | < 3.70
3 | COC(=O)[C@H](C)NCc1cc2ccccc2c(-c2c(O)c(CN[C@@H](C)C(=O)OC)cc3ccccc23)c1O | 5.40
4 | Cc1cc2cc3c(C)cc(=O)oc3c(C)c2o1 [TRIOXSALEN] | 6.03
5 | C[N+](C)(C)Cc1cc2ccccc2c(-c2c(O)c(C[N+](C)(C)C)cc3ccccc23)c1O | < 3.70
6 | COC(=O)[C@@H](NCc1cc2ccccc2c(-c2c(O)c(CN[C@H](C(=O)OC)C(C)C)cc3ccccc23)c1O)C(C)C | 6.89
7 | COC(=O)[C@@H]1CCCN1Cc1cc2ccccc2c(-c2c(O)c(CN3CCC[C@H]3C(=O)OC)cc3ccccc23)c1O (stereo in doubt; (R,S,S)-5) [listing 1 of 2 here] | 6.64

Same assay, conditions: lovo

Row | SMILES | pEC50
8 | COC(=O)[C@@H]1CCCN1Cc1cc2ccccc2c(-c2c(O)c(CN3CCC[C@H]3C(=O)OC)cc3ccccc23)c1O (stereo in doubt; (S,S,S)-5) [listing 1 of 2 here] | 6.66

Tested on: LoVo
Test: Cytotoxicity against human LoVo cells after 24 hrs by MTT assay
Assay type: functional
Conditions: not given
Procedure, shortened: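 Dark cytotoxicity (CC50), LoVo human colorectal adenocarcinoma in DMEM/F-12 1:1 with 10% FBS, 37 °C, 5% CO2. 1.75 × 10^4 cells/well plated overnight; compound 12 nM–200 µM in DMSO (1% final) for 24 h, then washed and fresh medium, kept in dark 24 h more at 37 °C. MTT read at 540 nm; mean of three experiments in triplicate.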

Row | SMILES | CC50 [µM]
9 | O=C(O)[C@@H]1CCCN1Cc1cc2ccccc2c(-c2c(O)c(CN3CCC[C@H]3C(=O)O)cc3ccccc23)c1O (stereo in doubt; (R,S,S)-6) [listing 1 of 2 here] | > 200
10 | NCCCC[C@H](NCc1cc2ccccc2c(-c2c(O)c(CN[C@@H](CCCCN)C(=O)O)cc3ccccc23)c1O)C(=O)O | > 200
11 | COC(=O)[C@H](C)NCc1cc2ccccc2c(-c2c(O)c(CN[C@@H](C)C(=O)OC)cc3ccccc23)c1O | 1.5
12 | Cc1cc2cc3c(C)cc(=O)oc3c(C)c2o1 [TRIOXSALEN] | > 200
13 | C[N+](C)(C)Cc1cc2ccccc2c(-c2c(O)c(C[N+](C)(C)C)cc3ccccc23)c1O | > 200
14 | COC(=O)[C@@H](NCc1cc2ccccc2c(-c2c(O)c(CN[C@H](C(=O)OC)C(C)C)cc3ccccc23)c1O)C(C)C | 14
15 | COC(=O)[C@@H]1CCCN1Cc1cc2ccccc2c(-c2c(O)c(CN3CCC[C@H]3C(=O)OC)cc3ccccc23)c1O (stereo in doubt; (R,S,S)-5) [listing 1 of 2 here] | > 200

Tested on: LoVo
Test: Selectivity index, ratio of CC50 for LoVo cells to EC50 for UV irradiated LoVo cells
Assay type: functional, Homo sapiens
Conditions: not given
Procedure, shortened: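 Ratio CC50/EC50 in LoVo cells; both from MTT after 24 h compound exposure (12 nM–200 µM, 1% DMSO), then 24 h more either in the dark or after 30 min irradiation at 360 nm. Mean of three triplicate experiments.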

Row | SMILES | Ratio CC50/EC50
16 | COC(=O)[C@@H]1CCCN1Cc1cc2ccccc2c(-c2c(O)c(CN3CCC[C@H]3C(=O)OC)cc3ccccc23)c1O (stereo in doubt; (S,S,S)-5) [listing 1 of 2 here] | >900
17 | COC(=O)[C@H](C)NCc1cc2ccccc2c(-c2c(O)c(CN[C@@H](C)C(=O)OC)cc3ccccc23)c1O | 0.4
18 | Cc1cc2cc3c(C)cc(=O)oc3c(C)c2o1 [TRIOXSALEN] | >210
19 | COC(=O)[C@@H](NCc1cc2ccccc2c(-c2c(O)c(CN[C@H](C(=O)OC)C(C)C)cc3ccccc23)c1O)C(C)C | 108
20 | COC(=O)[C@@H]1CCCN1Cc1cc2ccccc2c(-c2c(O)c(CN3CCC[C@H]3C(=O)OC)cc3ccccc23)c1O (stereo in doubt; (R,S,S)-5) [listing 1 of 2 here] | >860

Tested on: not listed separately
Test: Partition coefficient, log P of the compound
Assay type: physicochemical
Conditions: octanol/water
Procedure, shortened: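 Calculated log P of neutral form by Crippen fragmentation method.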

Row | SMILES | logP
21 | NCCCC[C@H](NCc1cc2ccccc2c(-c2c(O)c(CN[C@@H](CCCCN)C(=O)O)cc3ccccc23)c1O)C(=O)O | 3.34
22 | COC(=O)[C@H](C)NCc1cc2ccccc2c(-c2c(O)c(CN[C@@H](C)C(=O)OC)cc3ccccc23)c1O | 4.38
23 | Cc1cc2cc3c(C)cc(=O)oc3c(C)c2o1 [TRIOXSALEN] | 2.44
24 | COC(=O)[C@@H](NCc1cc2ccccc2c(-c2c(O)c(CN[C@H](C(=O)OC)C(C)C)cc3ccccc23)c1O)C(C)C | 6.15

Results, then the molecule that gave them:

Row | logP | SMILES
25 | 4.81 | COC(=O)[C@@H]1CCCN1Cc1cc2ccccc2c(-c2c(O)c(CN3CCC[C@H]3C(=O)OC)cc3ccccc23)c1O (stereo in doubt; (S,S,S)-5) [listing 1 of 2 here]
26 | 4.28 | O=C(O)[C@@H]1CCCN1Cc1cc2ccccc2c(-c2c(O)c(CN3CCC[C@H]3C(=O)O)cc3ccccc23)c1O (stereo in doubt; (S,S,S)-6) [listing 1 of 2 here]

Tested on: not listed separately
Test: Induction of pBR322 cross-linking after irradiation by alkaline agarose gel assay
Conditions: Escherichia coli
Procedure, shortened: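 pBR322 (0.5 µg/sample) with compound 0.62–80 µM (DMSO stock diluted in water), 50 mM phosphate pH 7.5, irradiated on ice 20 min at 360 nm, 120 W. Run on 1% alkaline agarose (50 mM NaOH, 1 mM EDTA), 12 V, 15–16 h, ethidium bromide stain. Value is lowest concentration giving interstrand cross-link band.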

Row | SMILES | Minimum concentration for DNA interstrand cross-linking [µM]
27 | NCCCC[C@H](NCc1cc2ccccc2c(-c2c(O)c(CN[C@@H](CCCCN)C(=O)O)cc3ccccc23)c1O)C(=O)O | 20
28 | COC(=O)[C@H](C)NCc1cc2ccccc2c(-c2c(O)c(CN[C@@H](C)C(=O)OC)cc3ccccc23)c1O | > 40
29 | Cc1cc2cc3c(C)cc(=O)oc3c(C)c2o1 [TRIOXSALEN] | < 0.5
30 | COC(=O)[C@@H](NCc1cc2ccccc2c(-c2c(O)c(CN[C@H](C(=O)OC)C(C)C)cc3ccccc23)c1O)C(C)C | 5

Second part, the molecule after the results:

Row | Minimum concentration for DNA interstrand cross-linking [µM] | SMILES
31 | 1.25 | C[N+](C)(C)Cc1cc2ccccc2c(-c2c(O)c(C[N+](C)(C)C)cc3ccccc23)c1O
32 | 20 | COC(=O)[C@@H]1CCCN1Cc1cc2ccccc2c(-c2c(O)c(CN3CCC[C@H]3C(=O)OC)cc3ccccc23)c1O (stereo in doubt; (R,S,S)-5) [listing 2 of 2 here]
33 | 2.5 | O=C(O)[C@@H]1CCCN1Cc1cc2ccccc2c(-c2c(O)c(CN3CCC[C@H]3C(=O)O)cc3ccccc23)c1O (stereo in doubt; (S,S,S)-6) [listing 2 of 2 here]
34 | 20 | COC(=O)[C@@H]1CCCN1Cc1cc2ccccc2c(-c2c(O)c(CN3CCC[C@H]3C(=O)OC)cc3ccccc23)c1O (stereo in doubt; (S,S,S)-5) [listing 2 of 2 here]
35 | 2.5 | O=C(O)[C@@H]1CCCN1Cc1cc2ccccc2c(-c2c(O)c(CN3CCC[C@H]3C(=O)O)cc3ccccc23)c1O (stereo in doubt; (R,S,S)-6) [listing 2 of 2 here]

Tested on: Escherichia coli
Test: Induction of pBR322 cross-linking in absence of irradiation by alkaline agarose gel assay
Conditions: not given

Row | SMILES | Activity
36 | NCCCC[C@H](NCc1cc2ccccc2c(-c2c(O)c(CN[C@@H](CCCCN)C(=O)O)cc3ccccc23)c1O)C(=O)O | inactive
37 | COC(=O)[C@H](C)NCc1cc2ccccc2c(-c2c(O)c(CN[C@@H](C)C(=O)OC)cc3ccccc23)c1O | inactive
38 | Cc1cc2cc3c(C)cc(=O)oc3c(C)c2o1 [TRIOXSALEN] | inactive
39 | COC(=O)[C@@H](NCc1cc2ccccc2c(-c2c(O)c(CN[C@H](C(=O)OC)C(C)C)cc3ccccc23)c1O)C(C)C | inactive

Now from value to molecule:

Row | Activity | SMILES
40 | inactive | C[N+](C)(C)Cc1cc2ccccc2c(-c2c(O)c(C[N+](C)(C)C)cc3ccccc23)c1O
41 | inactive | COC(=O)[C@@H]1CCCN1Cc1cc2ccccc2c(-c2c(O)c(CN3CCC[C@H]3C(=O)OC)cc3ccccc23)c1O (stereo in doubt; (R,S,S)-5) [listing 2 of 2 here]
42 | inactive | O=C(O)[C@@H]1CCCN1Cc1cc2ccccc2c(-c2c(O)c(CN3CCC[C@H]3C(=O)O)cc3ccccc23)c1O (stereo in doubt; (S,S,S)-6) [listing 2 of 2 here]
43 | inactive | COC(=O)[C@@H]1CCCN1Cc1cc2ccccc2c(-c2c(O)c(CN3CCC[C@H]3C(=O)OC)cc3ccccc23)c1O (stereo in doubt; (S,S,S)-5) [listing 2 of 2 here]
44 | inactive | O=C(O)[C@@H]1CCCN1Cc1cc2ccccc2c(-c2c(O)c(CN3CCC[C@H]3C(=O)O)cc3ccccc23)c1O (stereo in doubt; (R,S,S)-6) [listing 2 of 2 here]

Tested on: Escherichia coli
Test: Induction of pBR322 cross-linking after irradiation at 20 mM at pH 5.5 by alkaline agarose gel assay
Conditions: not given

Row | Activity | SMILES
45 | Active | NCCCC[C@H](NCc1cc2ccccc2c(-c2c(O)c(CN[C@@H](CCCCN)C(=O)O)cc3ccccc23)c1O)C(=O)O
46 | Active | O=C(O)[C@@H]1CCCN1Cc1cc2ccccc2c(-c2c(O)c(CN3CCC[C@H]3C(=O)O)cc3ccccc23)c1O (stereo in doubt; (S,S,S)-6) [listing 2 of 2 here]
47 | Active | O=C(O)[C@@H]1CCCN1Cc1cc2ccccc2c(-c2c(O)c(CN3CCC[C@H]3C(=O)O)cc3ccccc23)c1O (stereo in doubt; (R,S,S)-6) [listing 2 of 2 here]
